Results as given in ChEMBL document CHEMBL1124472, “Renal vasodilators. The role of the 4-substituent in isoquinolin-3-ol cardiovascular agents: 4-ureido derivatives of isoquinolin-3-ol with selective renal vasodilator properties” (1989).

How the values were obtained:
Conditions in all cases: route intravenous
Canis familiaris [1] = test: (§1) Percent change in renal blood flow by 1.2 mg/kg of compound administered intravenously in dog; type: functional, Canis lupus familiaris, Kidney
Procedure, shortened: (§2)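 Adult dogs anesthetized with pentobarbital (45 mg/kg ip), instrumented for electromagnetic renal artery flow; femoral artery cannulated for blood pressure, cardiotachometer for heart rate; iv via femoral vein. Cumulative infusion at rising rates, 5 min each (0.2+1.0 mg/kg for 1.2; 0.2+1.0+5.0 mg/kg for 6.2), in 0.9% saline ± acid/base; ≥2 dogs; maximal % change from predrug over ≥30 min; RVR = MAP/RBF.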

Canis familiaris [2] = test: Percent change in heart rate by 1.2 mg/kg of compound administered intravenously in dog; type: functional, Canis lupus familiaris; procedure, shortened: as §2
Canis familiaris [3] = test: Percent change in renal vascular resistant e by 1.2 mg/kg of compound administered intravenously in dog; type: functional, Canis lupus familiaris; procedure, shortened: as §2
Canis familiaris [4] = test: Percent change in mean arterial blood pressure by 1.2 mg/kg of compound administered intravenously in dog; type: functional, Canis lupus familiaris; procedure, shortened: as §2
Canis familiaris [5] = test: Percent change in renal blood flow by 6.2 mg/kg of compound administered intravenously in dog; type: functional, Canis lupus familiaris; procedure, shortened: as §2
Canis familiaris [6] = test: Percent change in mean arterial blood pressure by 6.2 mg/kg of compound administered intravenously in dog; type: functional, Canis lupus familiaris; procedure, shortened: as §2
Canis familiaris [7] = test: Percent change in heart rate by 6.2 mg/kg of compound administered intravenously in dog; type: functional, Canis lupus familiaris; procedure, shortened: as §2
Canis familiaris [8] = test: Percent change in renal vascular resistant e by 6.2 mg/kg of compound administered intravenously in dog; type: functional, Canis lupus familiaris; procedure, shortened: as §2
Canis familiaris [9] = test: Percent increase in myocardial contractile force by 0.025 mg/kg of compound administered intravenously in dog; type: functional, Canis lupus familiaris, Myocardium
Procedure, shortened: (§3)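 Adult mongrel dogs, pentobarbital 45 mg/kg ip, artificially respired; right thoracotomy, Walton Brodie strain gauge on right ventricle at 100 g baseline tension. Only dogs giving >100% contractile-force rise to dopamine (10-15 μg/kg per min × 3 min) were used. Compound in 10-15% dimethylformamide, total dose infused iv into femoral vein; % change in contractile force.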

Canis familiaris [10] = test: Percent increase in myocardial contractile force by 1.75 mg/kg of compound administered intravenously in dog; type: functional, Canis lupus familiaris, Myocardium; procedure, shortened: as §3
Canis familiaris [11] = test: as §1; type: functional, Canis lupus familiaris; procedure, shortened: as §2
Canis familiaris [12] = test: Percent increase in myocardial contractile force by 1.88 mg/kg of compound administered intravenously in dog; type: functional, Canis lupus familiaris, Myocardium; procedure, shortened: as §3
Canis familiaris [13] = test: Percent increase in myocardial contractile force by 8.75 mg/kg of compound administered intravenously in dog; type: functional, Canis lupus familiaris, Myocardium; procedure, shortened: as §3

With `C=CCNC(=O)Nc1c(O)nc(C)c2cc(OCC)c(OC)cc12` the Change (Canis familiaris [1]) was 28%, the Change (Canis familiaris [2]) was 29% and the Change (Canis familiaris [3]) was -22%. For the same compound, the Change (Canis familiaris [4]) was -2%.

`COc1cc2cnc(O)c(NC(C)=O)c2cc1OC` was tested, and the Change (Canis familiaris [5]) was 30%, the Change (Canis familiaris [6]) was 14% and the Change (Canis familiaris [7]) was -8%. It also gave a Change (Canis familiaris [8]) of -12%.

In the case of `CCc1c(O)nc(C)c2cc(OC)c(OC)cc12`, the Increase (Canis familiaris [9]) is reported as 143%.

`CCCCCC(=O)Nc1c(O)nc(C)c2cc(OC)c(OC)cc12` showed a Change (Canis familiaris [5]) of -27%, a Change (Canis familiaris [6]) of 0% and a Change (Canis familiaris [7]) of -9%. For the same compound, the Change (Canis familiaris [8]) was 40%.

`COc1cc2c(C)nc(O)c(NC(=O)C(C)C)c2cc1OC` was tested, and the Change (Canis familiaris [5]) was -5%, the Change (Canis familiaris [6]) was -2% and the Change (Canis familiaris [7]) was -1%. It also gave a Change (Canis familiaris [8]) of -4%.

Work on `CCNC(=O)Nc1c(O)nc(C)c2cc(OC)c(OC)cc12` yielded a Change (Canis familiaris [1]) of 28%, a Change (Canis familiaris [2]) of 0% and a Change (Canis familiaris [3]) of -22%. The Change (Canis familiaris [4]) was 0%.

Compound `CCCCC(=O)Nc1c(O)nc(C)c2cc(OC)c(OC)cc12` has a Change (Canis familiaris [5]) of -9%, a Change (Canis familiaris [6]) of 3% and a Change (Canis familiaris [7]) of 6%. The Change (Canis familiaris [8]) was 13%.

In the case of `COc1cc2cc(O)nc(C)c2cc1OC`, the Increase (Canis familiaris [10]) is reported as 100%.

Work on `CCCCNC(=O)Nc1c(O)nc(C)c2cc(OC)c(OC)cc12` yielded a Change (Canis familiaris [5]) of 117%, a Change (Canis familiaris [1]) of 36% and a Change (Canis familiaris [2]) of 6%. For the same compound, the Change (Canis familiaris [3]) was -27%, the Change (Canis familiaris [6]) was 4% and the Change (Canis familiaris [7]) was -2%. For the same compound, the Change (Canis familiaris [4]) was -3% and the Change (Canis familiaris [8]) was -52%.

`COc1ccc(NC(=O)Nc2c(O)nc(C)c3cc(OC)c(OC)cc23)cc1` was tested, and the Change (Canis familiaris [5]) was 68%, the Change (Canis familiaris [6]) was 12% and the Change (Canis familiaris [7]) was 2%. For the same compound, the Change (Canis familiaris [8]) was -32%.

For `CCOC(=O)c1ccc(NC(=O)Nc2c(O)nc(C)c3cc(OC)c(OC)cc23)cc1`, the Change (Canis familiaris [1]) was 2%, the Change (Canis familiaris [2]) was -1% and the Change (Canis familiaris [3]) was -4%. The Change (Canis familiaris [4]) was -2%.

Compound `COc1cc2c(C)nc(O)c(NC(=O)Nc3cccc(C(F)(F)F)c3)c2cc1OC` has a Change (Canis familiaris [5]) of 23%, a Change (Canis familiaris [6]) of 2% and a Change (Canis familiaris [7]) of -10%. The Change (Canis familiaris [8]) was -16%.

In the case of `CCCCNC(=O)Nc1c(O)nc(C)c2cc(OC)ccc12`, the Change (Canis familiaris [1]) is reported as -12%, the Change (Canis familiaris [2]) is reported as -6% and the Change (Canis familiaris [3]) is reported as 16%. For the same compound, the Change (Canis familiaris [4]) was 3%.

`COc1cc2c(C)nc(O)c(NC(=O)Nc3ccc([N+](=O)[O-])cc3)c2cc1OC` was tested, and the Change (Canis familiaris [1]) was 3%, the Change (Canis familiaris [2]) was -1% and the Change (Canis familiaris [3]) was -2%. It also gave a Change (Canis familiaris [4]) of 1%.

In the case of `COc1ccc(NC(=O)Nc2c(O)nc(C)c3c(OC)c(OC)c(OC)cc23)cc1`, the Change (Canis familiaris [5]) is reported as 14%, the Change (Canis familiaris [6]) is reported as -4% and the Change (Canis familiaris [7]) is reported as 7%. It also gave a Change (Canis familiaris [8]) of -15%.

In the case of `COc1cc2c(C)nc(O)c(NC(=O)Nc3ccccc3)c2cc1OC`, the Change (Canis familiaris [1]) is reported as -23%, the Change (Canis familiaris [2]) is reported as -13% and the Change (Canis familiaris [3]) is reported as 35%. The Change (Canis familiaris [4]) was 0%.

For `COc1cccc(NC(=O)Nc2c(O)nc(C)c3cc(OC)ccc23)c1`, the Change (Canis familiaris [1]) was 17%, the Change (Canis familiaris [2]) was 5% and the Change (Canis familiaris [3]) was -4%. It also gave a Change (Canis familiaris [4]) of 2%.

In the case of `CCCCOC(=O)Nc1c(O)nc(C)c2cc(OC)c(OC)cc12`, the Change (Canis familiaris [5]) is reported as -23%, the Change (Canis familiaris [6]) is reported as -3% and the Change (Canis familiaris [7]) is reported as -6%. The Change (Canis familiaris [8]) was 29%.

In the case of `COc1cccc(NC(=O)Nc2c(O)nc(C)c3c(OC)c(OC)ccc23)c1`, the Change (Canis familiaris [2]) is reported as -2%, the Change (Canis familiaris [3]) is reported as -16% and the Change (Canis familiaris [11]) is reported as 17%. For the same compound, the Change (Canis familiaris [4]) was -3%.

Compound `CCCNC(=O)Nc1c(O)nc(C)c2cc(OC)c(OC)cc12` has a Change (Canis familiaris [1]) of 5%, a Change (Canis familiaris [2]) of -7% and a Change (Canis familiaris [3]) of 0%. It also gave a Change (Canis familiaris [4]) of 1%.

Compound `C=CCNC(=O)Nc1c(O)nc(C)c2cc(OC)c(OC)cc12` has a Change (Canis familiaris [1]) of 97%, a Change (Canis familiaris [2]) of -3% and a Change (Canis familiaris [3]) of -44%. The Change (Canis familiaris [4]) was 8%.

Work on `COc1cc2c(C)nc(O)c(NC(=O)Nc3ccc(C(F)(F)F)cc3)c2cc1OC` yielded a Change (Canis familiaris [5]) of 49%, a Change (Canis familiaris [6]) of 4% and a Change (Canis familiaris [7]) of 10%. It also gave a Change (Canis familiaris [8]) of -29%.

`COc1cc2c(C)nc(O)c(N)c2cc1OC` gave an Increase (Canis familiaris [12]) of 114%, a Change (Canis familiaris [1]) of 23% and a Change (Canis familiaris [6]) of 6%. The Change (Canis familiaris [7]) was 4% and the Change (Canis familiaris [8]) was -13%.

For `COc1cccc(NC(=O)Nc2c(O)nc(C)c3cc(OC)c(OC)cc23)c1`, the Change (Canis familiaris [5]) was 59%, the Change (Canis familiaris [6]) was -1% and the Change (Canis familiaris [7]) was -2%. The Change (Canis familiaris [8]) was -36%.

`CNC(=O)Nc1c(O)nc(C)c2cc(OC)c(OC)cc12` was tested, and the Change (Canis familiaris [1]) was 4%, the Change (Canis familiaris [2]) was 3% and the Change (Canis familiaris [3]) was -5%. For the same compound, the Change (Canis familiaris [4]) was 4%.

`CCOc1cc2c(C)nc(O)c(NC(=O)Nc3ccc(OC)cc3)c2cc1OC` was tested, and the Change (Canis familiaris [5]) was -8%, the Change (Canis familiaris [6]) was 6% and the Change (Canis familiaris [7]) was 10%. The Change (Canis familiaris [8]) was 15%.

For `COc1cc2c(C)nc(O)c(NC(=O)NC(C)(C)C)c2cc1OC`, the Change (Canis familiaris [5]) was 10%, the Change (Canis familiaris [6]) was 1% and the Change (Canis familiaris [7]) was -4%. The Change (Canis familiaris [8]) was -8%.

In the case of `COc1cc2c(C)nc(O)c(NC(=O)NC(C)C)c2cc1OC`, the Change (Canis familiaris [1]) is reported as 11%, the Change (Canis familiaris [2]) is reported as 3% and the Change (Canis familiaris [3]) is reported as -10%. It also gave a Change (Canis familiaris [4]) of -9%.

`C=CCOC(=O)Nc1c(O)nc(C)c2cc(OC)c(OC)cc12` showed a Change (Canis familiaris [5]) of 2%, a Change (Canis familiaris [6]) of -9% and a Change (Canis familiaris [7]) of -2%. The Change (Canis familiaris [8]) was -11%.

`COc1cc2c(C)nc(O)c(NC(=O)NC3CCCCC3)c2cc1OC` was tested, and the Change (Canis familiaris [1]) was 7%, the Change (Canis familiaris [2]) was 0% and the Change (Canis familiaris [3]) was -4%. For the same compound, the Change (Canis familiaris [4]) was 0%.

`CCCCNC(=O)Nc1c(O)nc(C)c2cc(O)c(O)cc12` showed a Change (Canis familiaris [1]) of -2%, a Change (Canis familiaris [2]) of 2% and a Change (Canis familiaris [3]) of 2%. The Change (Canis familiaris [4]) was -1%.

For `COc1cc2c(C)nc(O)c(NC(=O)Nc3ccc(C(=O)O)cc3)c2cc1OC`, the Change (Canis familiaris [1]) was 40%, the Change (Canis familiaris [2]) was -12% and the Change (Canis familiaris [3]) was -28%. The Change (Canis familiaris [4]) was -1%.

`COc1cc2c(C)nc(O)c(NC(C)=O)c2cc1OC` gave a Change (Canis familiaris [5]) of 39%, an Increase (Canis familiaris [13]) of 47% and a Change (Canis familiaris [6]) of 6%. For the same compound, the Change (Canis familiaris [7]) was 14% and the Change (Canis familiaris [8]) was -24%.
